Screening results: PubChem BioAssay, several laboratories
SF1 activator: activates the human nuclear receptor SF-1; actives 1.9% (n = 65,000); CHO-K1 Gal4-SF-1 LBD luciferase reporter; % increase over DMSO SF-1-specific signal; Q13285; activation, % at 10 µM;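 active = activation above the mean activation of all tested compounds plus 3 SD, cut at about 50% in these data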
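Test system: CHO-K1 cells with Gal4–hSF-1 LBD chimera plus Gal4-driven luciferase; Input: 4,000 cells/well; Compound: 10 µM only; Times: 20 h compound treatment, 37 °C; Measured by: steady-glow luciferase luminescence, read after 15 min reagent incubation; Measure: percent activation versus DMSO; Control set: DMSO and mock-transfected background; Replicates: one test per compound.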
RORa activator: activators of human nuclear receptor RORA. P35398. CHO-K1 Gal4-RORA LBD luciferase reporter, luminescence; percent increase over mock-subtracted basal signal. activation, % at 10 µM. actives 1.5% (n = 65,000). AID 560;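 active = activation above the mean of all tested compounds plus 3 SD, cut at about 49% in these data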;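 also: 0% = DMSO-treated RORA cells and 100% = added signal equal to DMSO minus mock-transfected cells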
M1 ag: M1 muscarinic receptor agonism; CHO-M1 cells, Fluo-4 calcium fluorescence, agonist mode; stronger effect = higher value; B-score at 10 µM; actives 3% (n = 64,000); AID 626;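 active = fluorescence rise, raw or as B-score row- and column-corrected plate score, outside the 99.7% band of its plate's samples, either direction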
D1 mod: allosteric modulators of human D1 dopamine receptor. HEK293 D1, CRE-luciferase, dopamine EC30 potentiation; actives deviate in either direction. B-score at 10 µM. actives 5.9% (n = 58,000);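 active = luminescence count or its row- and column-corrected plate score outside the 99.7% band of the plate's sample wells, on either side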
mHtt clearance: compounds clearing mutant huntingtin protein. HeLa Exon1htt(103Q)mCFP, aggregate imaging; zero = plate's median compound well. inhibition, % at 1.5 µM. actives 0.42% (n = 47,000);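 active = inhibition of aggregate fluorescence above about 70%, also judged a hit by eye on the cell image, limit read from the data, passing the limit was not always enough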;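 also: cells exposed to compound for three days before fixation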
M1 antag: blocks the rat M1 muscarinic receptor response to acetylcholine; P08482; CHO-M1 cells, Fluo-4 calcium, ACh EC80 antagonist mode; stronger effect = lower value; B-score at 10 µM; actives 3.4% (n = 64,000); AID 628;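 active = calcium fluorescence response, raw or row-and-column corrected B-score, differing from the plate sample mean either way at a set confidence level, mostly lower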
Target sequence (P08482 whole entry, looked up): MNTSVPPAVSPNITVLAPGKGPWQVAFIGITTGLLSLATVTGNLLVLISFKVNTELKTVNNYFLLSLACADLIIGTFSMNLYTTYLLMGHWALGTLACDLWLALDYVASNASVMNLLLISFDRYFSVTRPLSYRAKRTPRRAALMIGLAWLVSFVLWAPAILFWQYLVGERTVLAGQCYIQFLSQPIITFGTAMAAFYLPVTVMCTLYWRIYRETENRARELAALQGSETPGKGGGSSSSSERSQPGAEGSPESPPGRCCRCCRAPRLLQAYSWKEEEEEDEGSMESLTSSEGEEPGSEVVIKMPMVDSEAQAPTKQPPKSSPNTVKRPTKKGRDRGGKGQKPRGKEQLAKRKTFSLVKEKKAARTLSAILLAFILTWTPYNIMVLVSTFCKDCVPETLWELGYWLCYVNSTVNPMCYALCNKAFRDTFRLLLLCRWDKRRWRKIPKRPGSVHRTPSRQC
Numbers without * were called inactive; / = no result given. Most compounds without a hit are left out; they make up all but 11% or so of the library.

SMILES	SF1 activator	RORa activator	M1 ag	D1 mod	mHtt clearance	M1 antag
CN1CCN(C(=O)c2cc3nc(-c4ccc(F)cc4)cc(C(F)(F)F)n3n2)CC1	2	-5	-0.79	-0.34	-79	0.02
c1ccc(-c2n[nH]c(-c3ccccn3)n2)cc1	/	/	/	/	8	/
COC(=O)C1C(=O)c2c([nH]c(C(=O)OC3CCCC3C)c2C)CC1C (centres undefined)	16	30	-0.77	1.9	/	-1.1
Brc1ccc(-c2cn3cccnc3n2)cc1	38	53*	0.64	-0.34	-45	0.68
COc1cccc(NC(=O)c2nnn(CCc3ccccc3)c2N)c1	84*	53*	-0.42	-0.73	-16	-0.2
COc1ccc(CCn2c(=S)[nH]c3cc(C(=O)NCc4ccco4)ccc3c2=O)cc1OC	19	9	3*	/	0	-0.49
O=C(NCc1ccncc1)C12CC3CC(CC(C3)C1)C2	2	-5	-0.11	0.95	37	0.66
O=C(Nc1ccc2ccccc2c1)c1cnccn1	31	57*	0.42	-2*	16	-0.53
CCC(CC)C(=O)Nc1cc(C)cc(C)c1	0	0	-0.033	-0.011	/	3.3*
COC(=O)c1c(NC(C)=O)sc2c1CCCC2	5	-9	0.047	5.5*	/	0.2
CCN1C(=O)/C(=c2/s/c(=C3\SC(C)=C(C)N3CC)c(=O)n2CC)N(c2ccccc2)C1=S	/	/	/	/	16	/
CCCCn1c2c(c(=O)n(C)c1=O)C(c1ccc(OC)cc1)N1CCCCCC1=N2 (centres undefined)	-49	0	-0.17	2.2	/	-1.5
CCOC(=O)c1c(-c2ccccc2)csc1NC(=O)CSc1nnnn1C	-6	-13	3.2*	0.38	48	-0.62
CC(C)c1ccc(NC(=O)C2CC(=O)N=C(N)S2)cc1 (centres undefined)	-23	0	-0.41	0.19	-76	-0.027
CCC1(C)Cc2c(sc3c2c(=O)n(C)c2nnc(SCC(=O)c4ccc(Cl)cc4)n32)CO1 (centres undefined)	4	12	-0.19	/	/	-0.16
CCOc1ccc(NC(=O)c2cccc3c2C(=O)N(Cc2cccnc2)C3)cc1	28	28	-0.12	1.8	/	0.35
O=C(CCCSc1nc2ccccc2[nH]1)N1CCN(c2ccccc2)CC1	-7	-12	-0.57	-0.36	/	0.019
CC(=O)Nc1ccc(NC(=O)Cn2cnc3c(cnn3C(C)(C)C)c2=O)cc1	-1	-8	-0.48	0.44	/	1.2
CCn1nnc(NC(=O)c2cccnc2)n1	6	4	-0.96	0.0048	/	0.77*
NC(=O)c1c(NC(=O)c2cccs2)sc2c1CCCCCC2	45	56*	0.63	0.3	/	-0.023
Cc1cc(C)c2c3c(cn2n1)c(=O)n(C)c(=O)n3C	/	/	/	/	-68	/
CC(=O)Nc1ccc2oc(-c3ccccc3Br)nc2c1	11	-8	-0.051	-2.8*	34	0.12
Cc1ccc(-c2nc3nc4ccccc4nc3n2Cc2ccco2)cc1	-59	-68	-0.84	-3.3	/	0.026
CCOC(=O)c1nn(-c2ccc3c(c2)OCO3)cc1O	12	-3	2.1	0.074	-48	-0.61
COC(=O)C1C(=O)c2c([nH]c(C(=O)OC3CCCCC3)c2C)CC1C (centres undefined)	21	77*	1.1	1.3	/	-1.4
SMILES	SF1 activator	RORa activator	M1 ag	D1 mod	mHtt clearance	M1 antag
CC(=O)c1ccc(Nc2ncnc3c2oc2ccccc23)cc1	89*	23	0.5	-0.89	-27	0.29
CCOc1ccc(C(O)C(CN2CCOCC2)c2ccccc2)cc1 (centres undefined)	/	/	/	/	-37	/
COc1ccc2c(c1OC)C(=O)N(c1cccc(C(F)(F)F)c1)C2	59*	30	0.69	-2.7*	/	0.85
Cc1ccc2cc(C)c3nnc(SCC(=O)Nc4nc5c(s4)CCCC5)n3c2c1	/	/	/	/	11	/
CCOc1ccc(-c2cn(CCC#N)cn2)cc1	7	-4	1.1	0.062	/	2.1*
Clc1cc(Cl)c(OCc2nc(-c3ccccn3)no2)cc1Cl	34	52*	-0.36	-1.1	/	1.3
CCOC(=O)C1CCCN(c2c(NCCN3CCCCC3C)c(=O)c2=O)C1 (centres undefined)	/	/	/	/	-42	/
CCCCOC(=O)n1c(=O)oc2cc(S(=O)(=O)N3CCCCC3)ccc21	0	-4	0.49	-1.1	72*	0.036
O=C(c1ccc(Cl)cc1)N1CCCCC(Sc2nnc(-c3ccc4c(c3)OCO4)o2)C1=O (centres undefined)	-89	-76	-0.0068	-10*	/	-0.0053
CC(c1ccco1)N(C(=O)c1ccc(Cl)s1)c1ccccn1 (centres undefined)	1	10	-0.88	0.05	15	0.27
